The list is not random: actives were taken first. Their share in the collection is about 9.3%.
Ecoli WT expand = growth inhibitors of E. coli BW25113 wild type. growth inhibition, % at 100 µM. OD600 absorbance. 0.15% of 98,000 active;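 active = growth inhibition above about 50% at one test dose, limit read from the data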;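 also: growth measured after 20 h incubation at 37 °C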
Ecoli tolC = blocks growth of E. coli BW25113 tolC mutant; OD615; growth inhibition, % at 10 µM (by protocol); 2.2% of 65,000 active; AID 573;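 active = growth inhibition at or above a cutoff equal to the mean over every tested compound plus 3 SD, cut at about 60% in these data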;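 also: growth measured after 20 h incubation at 37 °C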
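test system = E. coli BW25113 ΔtolC::kan bacteria | medium = LB with kanamycin 50 µg/mL | signal = OD at 615 nm | schedule = 37 °C, 20 h exposure | evaluation = % inhibition of E. coli growth | compound dosing = one dose of 10 µM final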
D1 mod = D1 dopamine receptor (human) allosteric modulation; B-score at 10 µM; AID 641; 5.9% of 58,000 active; P21728; HEK293 D1, CRE-luciferase, dopamine EC30 potentiation; actives deviate in either direction;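 active = luminescence count or its row- and column-corrected plate score outside the 99.7% band of the plate's sample wells, on either side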
Target sequence (P21728 whole entry, looked up): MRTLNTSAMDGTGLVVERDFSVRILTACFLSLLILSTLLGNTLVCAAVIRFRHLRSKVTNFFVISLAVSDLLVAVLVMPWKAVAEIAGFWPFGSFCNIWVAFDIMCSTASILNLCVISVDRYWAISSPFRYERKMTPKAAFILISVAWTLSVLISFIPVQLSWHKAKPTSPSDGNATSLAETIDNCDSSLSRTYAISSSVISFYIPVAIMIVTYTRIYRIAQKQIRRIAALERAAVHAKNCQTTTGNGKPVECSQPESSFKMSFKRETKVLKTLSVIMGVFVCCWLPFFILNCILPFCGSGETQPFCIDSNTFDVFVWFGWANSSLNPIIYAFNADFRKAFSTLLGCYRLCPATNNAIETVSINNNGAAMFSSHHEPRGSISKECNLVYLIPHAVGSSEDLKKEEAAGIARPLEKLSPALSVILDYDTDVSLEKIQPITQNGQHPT
PostGolgi ctrl = inhibits growth of the yeast control strain. efflux-deficient yeast background strain, growth absorbance A615, 16 h. inhibition, % at 10 µM. 5% of 98,000 active. AID 738
PostGolgi yeast = growth inhibition of a yeast mutant, post-Golgi transport screen; post-Golgi transport phenotypic cell assay; inhibition, % at 10 µM; 0.9% of 98,000 active; AID 739;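 also: yeast cells grown in 1536-well plates; yeast grown about 18 h at 30C before absorbance read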
DAT uptake mod = modulates human dopamine transporter uptake under cocaine; Q01959; LLC-PK1 hDAT cells, [14C]-dopamine uptake with cocaine IC80; actives deviate in either direction; B-score at 10 µM; 1.3% of 110,000 active; AID 449768;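 active = Z score or B-score, a plate-position-corrected score, falls beyond the plate's 99.7% confidence bounds, in either direction; inactive = both scores lie inside the 99.7% bounds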;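 also: scored against the spread of the other compound wells on the same plate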
Starred values were filed as active, the others as inactive; . = not tested or not shown. Rule as the data show it, unless noted: active = inhibition above about 30%; inactive = the rest.

SMILES | Ecoli WT expand | Ecoli tolC | D1 mod | PostGolgi ctrl | PostGolgi yeast | DAT uptake mod
COCCCNC(=O)c1cn(Cc2c(F)cccc2Cl)nn1 | -1 | -3 | -3.9* | 19 | -8 | -1.5
C=C(C)C(=O)Nc1cccc(C2=NOC3(C2)C[C@@H](C(N)=O)N(C(=O)/C=C/C=C/C)C3)c1 (some centres not stated) | . | . | . | . | . | 0.16
CCOc1ccc(-c2cc(NC(=O)Cn3ncc4c3-c3ccccc3OC4)on2)cc1OCC | -14 | 12 | 4.2 | -9 | 5 | 0.084
Cc1[nH]n2c(=O)cc(C(C)(C)C)nc2c1-c1ccccc1 | 11 | 100* | -0.26 | 6 | -3 | -1.3
Nc1nc(CN2CCN(c3ccc(F)cc3)CC2)nc(N2CCCc3ccccc32)n1 | 8 | 52 | -0.43 | 11 | 2 | -2.7*
Cc1ccc2nc(NC(=O)CCCc3nc4ccccc4s3)sc2c1 | -4 | . | . | 45* | -3 | 1.5
O=C(NCc1ccccc1)c1ccc(CN2CCOCC2)cc1 | -5 | -10 | 0.18 | 23 | 5 | 0.4
CCN1CCN(Cc2c(OC)ccc3ccccc23)CC1 | -6 | -6 | -3.6* | -5 | -16 | 0.53
Cc1cc(C(=O)CSc2nnc(Cc3ccccc3)o2)c(C)n1Cc1ccc2c(c1)OCO2 | -29 | 20 | -1.1 | 15 | -4 | -0.036
COc1ccccc1-c1nc(C#N)c(N2CCCCCC2)o1 | 3 | . | . | 42* | -10 | -0.34
CCOc1cc(/C=C(/C#N)C(=O)Nc2ccc(O)cc2)cc(Br)c1O | -10 | . | . | 22 | -3 | -3.4*
Cn1c(=O)c2c(-c3ccccc3)n(-c3ccccc3O)cc2n(C)c1=O | -10 | 7 | 2.4 | 10 | 3 | 0.49
CCN(CC)CCNC(=O)COc1ccc(Cl)cc1Cl | 5 | . | . | 0 | 3 | 0.36
COc1ccc(-c2nnc(SCC(=O)c3[nH]c(C)c(C(C)=O)c3C)o2)cc1 | -15 | -4 | -1.7 | 6 | -7 | -0.87
COc1ccc(-n2nc3c(c2NC(=O)c2cc4ccccc4oc2=O)CS(=O)(=O)C3)cc1 | . | -12 | 1.6 | . | . | .
CSCC[C@H](NC(=O)OC(C)(C)C)c1nnc(SCC(=O)Nc2ccc(C)cc2C)o1 | 11 | 7 | . | 3 | -2 | 0.52
CCCCNC(=O)c1ccc(S(=O)(=O)c2ccc(Cl)cc2)c(NC(C)=O)c1 | 6 | . | . | 1 | -9 | -0.077
O=C1c2ccccc2C(=O)N1CCCCn1c(=O)oc2ccccc21 | -2 | -4 | 0.11 | 44* | 4 | -2.1
CCSc1nnc2n(-c3ccc(OC)cc3)c(=O)c3c4c(sc3n12)CCCC4 | -4 | . | . | 9 | -7 | -8*
CC(Sc1nnc(Cc2cccs2)n1C1CCCCC1)C(=O)N1CCc2ccccc21 (configuration not stated) | -4 | . | . | 34* | -3 | 1.5
CCc1nc(NCCCN2CCOCC2)c2oc3ccccc3c2n1 | 3 | -12 | -0.01 | -1 | 0 | 1.2
O=C(COc1ccc(Cl)cc1)NCCSCc1cccc(Cl)c1 | -5 | . | . | 39* | 5 | -0.0028
C=CCn1c(CCC(=O)O)ccc1-c1ccccc1 | 4 | 18 | 0.02 | 2 | 5 | 0.12
CS(=O)(=O)N(CCc1ccccc1)CC(=O)NCC1CCCO1 (configuration not stated) | 1 | -6 | -0.063 | 12 | -3 | -0.99
CCOC(=O)c1ccccc1NC1CC(=O)N(c2ccccc2C)C1=O (configuration not stated) | 1 | 1 | 0.69 | 3 | 11 | 0.81
SMILES | Ecoli WT expand | Ecoli tolC | D1 mod | PostGolgi ctrl | PostGolgi yeast | DAT uptake mod
O=C1CC(N2CCN(Cc3ccc4c(c3)OCO4)CC2)C(=O)N1c1ccccc1 (configuration not stated) | 0 | -2 | 0.68 | 40* | 0 | -0.11
COc1cc(C(=O)Nc2nc(-c3cccs3)cs2)cc(OC)c1OC | 0 | 69* | 0.85 | 48* | 25 | -0.029
CSCCOC(=O)C1=C(C)NC(=O)CC1c1ccccc1Cl (configuration not stated) | 13 | 62* | 0.3 | 8 | -5 | 0.33
Cn1ccnc1SCc1cn2cc(Br)ccc2n1 | 11 | -15 | -4.7* | 6 | -19 | -8.7*
c1ccc(-c2nc(CSc3nnc(-c4cccs4)o3)cs2)cc1 | -28 | 63* | 0.33 | 16 | 3 | 0.56
COc1ccc(N2CCN(CCCn3c(=S)[nH]c4ncccc4c3=O)CC2)cc1 | -7 | . | . | 10 | 16 | -0.083
CC(NC(=O)Cc1cccs1)C(c1cccs1)N1CCOCC1 (configuration not stated) | . | -3 | -0.77 | . | . | 0.71
Cc1ccc2oc(=O)n(CC(=O)OC(C)C)c2c1 | . | . | . | . | . | -1.1
Cc1cc(C(=O)OC(C)C(=O)Nc2nc(-c3ccccc3)cs2)c(C)o1 (configuration not stated) | -13 | . | . | 37* | 0 | 0.0056
CCC(OC(=O)c1cc2sccc2n1C)C(=O)NCc1ccco1 (configuration not stated) | 4 | 0 | 0.43 | 99* | 103* | -0.78
